Laboratory results as given in ChEMBL document CHEMBL1146219, “Synthesis and evaluation of novel radioiodinated benzamides for malignant melanoma” (J Med Chem, 2007).

Columns and labels:
Settings in all cases: in vivo
[1] = Biodistribution in tumor of B16F0 tumor bearing C57BL/6J mouse at 0.37-0.74 MBq, iv after 1 hr in presence of haloperidol; format: ADME, organism-based, B16-F0
In short: (§1)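 B16F0 tumor-bearing C57BL/6J mice, groups of n = 5, given haloperidol 1 mg/kg i.v. 5 min before the i.v. [¹²³I]tracer (0.37-0.74 MBq). Killed at 1 or 24 h. Tissues γ-counted as for biodistribution and compared with untreated controls by one-way ANOVA, significance p < 0.01.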

[2] = test system: Liver; experiment: Biodistribution in liver of B16F0 tumor bearing C57BL/6J mouse at 0.37-0.74 MBq, iv after 72 hrs; format: ADME, organism-based
In short: (§2)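 Female C57BL/6J mice (15-18 g) were given B16F0 cells subcutaneously in the left flank (0.1 mL of 3 × 10⁶ viable cells/mL in Ca²⁺/Mg²⁺-free PBS) at 6-7 weeks and used after ten days. [¹²³I]benzamide (0.37-0.74 MBq, 100 µL, saline) was injected via the tail vein. Groups of n = 5 were killed by CO₂ and cervical dislocation. Organs were weighed and γ-counted, and the carcass was counted too.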

[3] = test system: Blood; experiment: Biodistribution in blood of B16F0 tumor bearing C57BL/6J mouse at 0.37-0.74 MBq, iv after 24 hrs; format: ADME, organism-based; in short: as §2
[4] = test system: Liver; experiment: Biodistribution in liver of B16F0 tumor bearing C57BL/6J mouse at 0.37-0.74 MBq, iv after 24 hrs in presence of haloperidol; format: ADME, organism-based
In short: (§3)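 Haloperidol blocking in B16F0-bearing C57BL/6J mice: 1 mg/kg haloperidol was given iv 5 min before the iv [¹²³I]benzamide (0.37-0.74 MBq). Groups of n = 5 were killed at 1 or 24 h. Tissues were weighed and γ-counted as in the biodistribution study and compared with untreated controls by one-way ANOVA, with p < 0.01 taken as significant.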

[5] = test system: Lung; experiment: Biodistribution in lung of B16F0 tumor bearing C57BL/6J mouse at 0.37-0.74 MBq, iv after 24 hrs; format: ADME, organism-based; in short: as §2
[6] = test system: Blood; experiment: Biodistribution in blood of B16F0 tumor bearing C57BL/6J mouse at 0.37-0.74 MBq, iv after 48 hrs; format: ADME, organism-based; in short: as §2
[7] = test system: Blood; experiment: Biodistribution in blood of B16F0 tumor bearing C57BL/6J mouse at 0.37-0.74 MBq, iv after 72 hrs; format: ADME, organism-based; in short: as §2
[8] = test system: Lung; experiment: Biodistribution in lung of B16F0 tumor bearing C57BL/6J mouse at 0.37-0.74 MBq, iv after 48 hrs; format: ADME, organism-based; in short: as §2
[9] = test system: Blood; experiment: Biodistribution in blood of B16F0 tumor bearing C57BL/6J mouse at 0.37-0.74 MBq, iv after 1 hr; format: ADME, organism-based; in short: as §2
[10] = test system: Blood; experiment: Biodistribution in blood of B16F0 tumor bearing C57BL/6J mouse at 0.37-0.74 MBq, iv after 1 hr in presence of haloperidol; format: ADME, organism-based
[11] = test system: Lung; experiment: Biodistribution in lung of B16F0 tumor bearing C57BL/6J mouse at 0.37-0.74 MBq, iv after 3 hrs; format: ADME, organism-based; in short: as §2
[12] = Biodistribution in melanoma of B16F0 tumor bearing C57BL/6J mouse at 0.37-0.74 MBq, iv after 1 hr; format: ADME, organism-based, B16-F0; in short: as §2
[13] = test system: Kidney; experiment: Biodistribution in kidney of B16F0 tumor bearing C57BL/6J mouse at 0.37-0.74 MBq, iv after 6 hrs; format: ADME, organism-based; in short: as §2
[14] = test system: Brain; experiment: Biodistribution in brain of B16F0 tumor bearing C57BL/6J mouse at 0.37-0.74 MBq, iv after 24 hrs; format: ADME, organism-based; in short: as §2
[15] = test system: Kidney; experiment: Biodistribution in kidney of B16F0 tumor bearing C57BL/6J mouse at 0.37-0.74 MBq, iv after 24 hrs in presence of haloperidol; format: ADME, organism-based; in short: as §3
[16] = test system: Heart; experiment: Biodistribution in heart of B16F0 tumor bearing C57BL/6J mouse at 0.37-0.74 MBq, iv after 6 hrs; format: ADME, organism-based; in short: as §2
[17] = Biodistribution in melanoma of B16F0 tumor bearing C57BL/6J mouse at 0.37-0.74 MBq, iv after 72 hrs; format: ADME, organism-based, B16-F0
In short: (§4)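 Female C57BL/6J mice (15-18 g) carrying s.c. B16F0 flank tumors (0.1 mL of 3 × 10⁶ viable cells per mL in Ca²⁺/Mg²⁺-free PBS, inoculated at 6-7 weeks, used 10 days later). [¹²³I]tracer 0.37-0.74 MBq in saline, 100 µL, tail-vein i.v. Groups of n = 5 killed at 1-72 h. Organs weighed and γ-counted, carcass activity also counted, values as %ID/g.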

[18] = test system: Kidney; experiment: Biodistribution in kidney of B16F0 tumor bearing C57BL/6J mouse at 0.37-0.74 MBq, iv after 1 hr in presence of haloperidol; format: ADME, organism-based; in short: as §3
[19] = Biodistribution in melanoma of B16F0 tumor bearing C57BL/6J mouse at 0.37-0.74 MBq, iv after 24 hrs; format: ADME, organism-based, B16-F0; in short: as §2
[20] = test system: Brain; experiment: Biodistribution in brain of B16F0 tumor bearing C57BL/6J mouse at 0.37-0.74 MBq, iv after 1 hr; format: ADME, organism-based; in short: as §2
[21] = test system: Liver; experiment: Biodistribution in liver of B16F0 tumor bearing C57BL/6J mouse at 0.37-0.74 MBq, iv after 1 hr; format: ADME, organism-based; in short: as §2
[22] = test system: Blood; experiment: Biodistribution in blood of B16F0 tumor bearing C57BL/6J mouse at 0.37-0.74 MBq, iv after 3 hrs; format: ADME, organism-based; in short: as §2
[23] = test system: Liver; experiment: Biodistribution in liver of B16F0 tumor bearing C57BL/6J mouse at 0.37-0.74 MBq, iv after 48 hrs; format: ADME, organism-based; in short: as §2
[24] = Biodistribution in melanoma of B16F0 tumor bearing C57BL/6J mouse at 0.37-0.74 MBq, iv after 48 hrs; format: ADME, organism-based, B16-F0; in short: as §2
[25] = test system: Lung; experiment: Biodistribution in lung of B16F0 tumor bearing C57BL/6J mouse at 0.37-0.74 MBq, iv after 1 hr; format: ADME, organism-based; in short: as §2
[26] = Biodistribution in tumor of B16F0 tumor bearing C57BL/6J mouse at 0.37-0.74 MBq, iv after 24 hrs in presence of haloperidol; format: ADME, organism-based, B16-F0; in short: as §1
[27] = test system: Kidney; experiment: Biodistribution in kidney of B16F0 tumor bearing C57BL/6J mouse at 0.37-0.74 MBq, iv after 48 hrs; format: ADME, organism-based; in short: as §2
[28] = Biodistribution in melanoma of B16F0 tumor bearing C57BL/6J mouse at 0.37-0.74 MBq, iv after 6 hrs; format: ADME, organism-based, B16-F0; in short: as §4
[29] = Biodistribution in melanoma of B16F0 tumor bearing C57BL/6J mouse at 0.37-0.74 MBq, iv after 3 hrs; format: ADME, organism-based, B16-F0; in short: as §2
[30] = test system: Lung; experiment: Biodistribution in lung of B16F0 tumor bearing C57BL/6J mouse at 0.37-0.74 MBq, iv after 6 hrs; format: ADME, organism-based; in short: as §2
[31] = test system: Blood; experiment: Biodistribution in blood of B16F0 tumor bearing C57BL/6J mouse at 0.37-0.74 MBq, iv after 6 hrs; format: ADME, organism-based; in short: as §2
[32] = test system: Liver; experiment: Biodistribution in liver of B16F0 tumor bearing C57BL/6J mouse at 0.37-0.74 MBq, iv after 6 hrs; format: ADME, organism-based; in short: as §2
[33] = test system: Lung; experiment: Biodistribution in lung of B16F0 tumor bearing C57BL/6J mouse at 0.37-0.74 MBq, iv after 24 hrs in presence of haloperidol; format: ADME, organism-based; in short: as §3
[34] = test system: Heart; experiment: Biodistribution in heart of B16F0 tumor bearing C57BL/6J mouse at 0.37-0.74 MBq, iv after 1 hr; format: ADME, organism-based; in short: as §2

Drug uptake [1]: 6.1 % ID/g
Drug uptake [2]: 0.25 % ID/g
Drug uptake [3]: 0.11 % ID/g
Drug uptake [4]: 0.3 % ID/g
Drug uptake [5]: 0.1 % ID/g
Drug uptake [6]: 0.04 % ID/g
Drug uptake [7]: 0.05 % ID/g
Drug uptake [8]: 0.08 % ID/g
Drug uptake [9]: 1.2 % ID/g
Drug uptake [10]: 1.15 % ID/g
Drug uptake [11]: 0.95 % ID/g
Drug uptake [12]: 5.6 % ID/g
Drug uptake [13]: 1.2 % ID/g
Drug uptake [14]: 0.01 % ID/g
Drug uptake [15]: 0.03 % ID/g
Drug uptake [16]: 0.54 % ID/g
Drug uptake [17]: 2.2 % ID/g
Drug uptake [18]: 17.3 % ID/g
Drug uptake [19]: 6.1 % ID/g
Drug uptake [20]: 0.07 % ID/g
Drug uptake [21]: 16.8 % ID/g
Drug uptake [22]: 0.95 % ID/g
Drug uptake [23]: 0.38 % ID/g
Drug uptake [24]: 4.6 % ID/g
Drug uptake [25]: 1.9 % ID/g
Drug uptake [26]: 4.5 % ID/g
Drug uptake [27]: 0.07 % ID/g
Drug uptake [28]: 8.4 % ID/g
Drug uptake [29]: 9.7 % ID/g
Drug uptake [30]: 0.56 % ID/g
Drug uptake [31]: 0.71 % ID/g
Drug uptake [32]: 1.8 % ID/g
Drug uptake [33]: 0.02 % ID/g
Drug uptake [34]: 0.98 % ID/g
SMILES: CCCCN(C)CCCCNC(=O)c1cc([123I])c(NC(C)=O)cc1OC
